PABP polyA inh: PABP-poly(A) binding inhibition; P11940; PABP-poly(A) RNA binding, fluorescence polarization; inhibition, % at 35 µM; 1% of 290,000 active; AID 2014;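 further: calls also rest on retests at 20 µM and on dose response follow-up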
Target sequence (P11940 whole entry, looked up): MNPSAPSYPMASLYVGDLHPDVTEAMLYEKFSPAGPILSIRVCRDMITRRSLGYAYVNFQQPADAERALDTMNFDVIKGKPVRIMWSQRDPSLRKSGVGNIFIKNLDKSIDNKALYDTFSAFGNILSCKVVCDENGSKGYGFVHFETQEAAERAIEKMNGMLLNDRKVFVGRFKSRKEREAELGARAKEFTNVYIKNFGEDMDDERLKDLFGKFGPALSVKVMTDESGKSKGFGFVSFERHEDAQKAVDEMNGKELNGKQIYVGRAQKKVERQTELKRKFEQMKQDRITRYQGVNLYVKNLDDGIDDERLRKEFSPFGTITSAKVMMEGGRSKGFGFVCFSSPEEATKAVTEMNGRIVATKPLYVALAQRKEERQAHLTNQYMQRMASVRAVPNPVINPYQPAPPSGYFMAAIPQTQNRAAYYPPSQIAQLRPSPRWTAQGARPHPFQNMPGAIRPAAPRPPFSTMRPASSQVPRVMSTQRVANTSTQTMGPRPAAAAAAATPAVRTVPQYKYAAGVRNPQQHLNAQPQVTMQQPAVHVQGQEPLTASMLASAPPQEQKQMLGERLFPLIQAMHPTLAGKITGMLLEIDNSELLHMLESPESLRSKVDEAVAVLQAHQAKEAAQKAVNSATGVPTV
FID counter: counter-screen for HCV NS3 helicase inhibitors: DNA intercalator displacement | 0.17% of 290,000 active | AID 1845 | DNA fluorescent intercalator displacement, fluorescence | inhibition, % at 7.9 µM; in the data active means inhibition above about 37%;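 further: 0% = vehicle and 100% = reference compound; higher means more ethidium bromide displaced from hairpin DNA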
HCV core dimer: blocks dimerization of HCV core protein; inhibition, % at 5 µM; 0.33% of 300,000 active; TR-FRET GST/Flag-core106 dimerization, 1536-well;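 active means inhibition above the mean of all tested compounds plus 3 SD, set per screening campaign, cut at about 45% in these data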
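test system = GST/Flag-tagged HCV core106 proteins | probe or stimulus = Eu donor and XL665 acceptor anti-tag antibodies | times = compound-protein-antibody incubation 4 h at 22.5 °C | signal = TR-FRET, excitation 340 nm, emission 617 and 671 nm | measure = percent inhibition of core106 dimerization signal | controls = wells lacking GST-core106 and wells with excess unlabelled core106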
HCV NS3 hel inh: HCV NS3 helicase inhibition; NS3 helicase DNA unwinding, Cy5 molecular beacon fluorescence; AID 1800; inhibition, % at 10.9 µM; 0.56% of 290,000 active;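 active means inhibition above the mean of all tested compounds plus 3 SD, set per campaign, cut at about 35% in these data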;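 further: 0% = DMSO wells and 100% = thioflavine S control wells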
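Test system: hepatitis C virus NS3 helicase domain fragment enzyme. Also added: annealed dual-labelled DNA beacon duplex, ATP-started. Timing: 60 min unwinding reaction at 25 °C after ATP addition. Technique: Cy5 fluorescence. Measure: % inhibition of unwinding.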
eIF4H FP inh: inhibitors of RNA binding by human eIF4H | Q15056 | eIF4H fluorescence polarization binding assay | inhibition, % at 35 µM | 0.94% of 290,000 active | AID 2012;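 further: calls also rest on retests at 20 µM and on dose response follow-up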
PABP1 MLLE inh: blocks PAM2 peptide binding to the PABP1 MLLE domain; P11940; inhibition, % at 20 µM; 0.36% of 360,000 active; GST-MLLE / FITC-PAM2 fluorescence polarization; in the data active means inhibition above about 35%, passing the limit was not always enough;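 further: plate controls were DMSO wells with GST-MLLE for no effect and wells lacking GST-MLLE protein for full effect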
Starred values were filed as active, the others as inactive; ? = inconclusive; . = not tested or not shown; + = active, no number. Hits are enriched below; roughly 2% of the tested compounds scored in any of these assays. Unless noted, how the calls were made is not given here.

SMILES	PABP polyA inh	FID counter	HCV core dimer	HCV NS3 hel inh	eIF4H FP inh	PABP1 MLLE inh
COc1ccc(NS(=O)(=O)c2cccc(C(=O)NNC(=O)c3cccn3C)c2)cc1	33	-6	71*	30	74*	-16
Cc1ccc(S(=O)(=O)N2C[C@H]3C(=O)C[C@@H](c4cccs4)N(S(=O)(=O)c4ccc(C)cc4)[C@H]3C[C@H]2c2ccccc2)cc1	.	.	.	.	.	-9
Cc1ccc[n+](CC(=O)Nc2cc(C(F)(F)F)ccc2N2CCOCC2)c1	-11	21	6	-8	-7	-128
COc1ccccc1-c1cc(C(=O)Nc2sc3c(c2C#N)CCC(C)C3)c2ccccc2n1 (centres undefined)	5	-3	47*	2	-6	12
COC(=O)c1ccc(Oc2coc3cc(OCc4ccc([N+](=O)[O-])cc4)ccc3c2=O)cc1	2	-4	68*	12	8	8
CCOC(=O)c1sc2nc(-c3ccco3)c3c(c2c1N)CC(C)(C)OC3	19	.	40	.	31	-1
CC(=O)N1CCN(c2ccc(NC(=S)NC(=O)COc3ccc(C(C)(C)C)cc3)cc2)CC1	13	-4	16	-19	6	44*
O=C(NNS(=O)(=O)c1ccc(F)cc1)c1ccc(S(=O)(=O)N2CCCCC2)cc1	61	-18	-6	1	+	4
COCCCNC(=O)/C(C#N)=c1\s/c(=C\c2ccccc2OC(F)F)c(=O)n1CCCOC	10	-2	-2	-6	55*	-8
Cc1ccc(NC(=O)C2CCCN2c2nn3c(=O)cc(C)nc3s2)cc1 (centres undefined)	-7	-9	-6	20	-1	-26
COc1ccccc1OCCCOc1ccc(/C=C2\SC(=O)NC2=O)cc1OC	8	-26	18	25	-1	4
COc1cccc(CN2C(=O)c3ccccc3S2(=O)=O)c1	6	-10	-6	-5	1	5
O=c1[nH]c2cc3c(cc2cc1CN(Cc1cccs1)Cc1nnnn1Cc1ccco1)OCCO3	52*	0	29	7	38*	26
Cc1ccc(S(=O)(=O)N2CCCCC2)cc1NC(=S)NC(=O)c1ccco1	-2	-11	0	-4	-12	40*
Oc1c(Br)cc(Br)cc1/C=N/c1nccs1	.	.	.	.	.	8
N#C/C(=C(/O)COC(=O)c1ccc(Cl)c(S(=O)(=O)N2CCOCC2)c1)c1nc2ccccc2[nH]1	-2	-7	14	-1	7	-11
Cc1ccc(C(=O)Nc2nc(C)c(C(=O)N(C)C)s2)o1	8	-4	2	2	-8	-7
Nc1nc(=O)n(C2CC(O)C(CO)O2)cc1F (centres undefined)	.	.	.	.	.	2
O=C(NCCOc1ccccc1)c1ccc2c(c1)S(=O)(=O)c1cc(Cl)ccc1C2=O	.	.	.	.	.	9
CC(=O)NCCNc1nc2cc(-c3ccsc3)sc2c(=O)n1C	.	.	.	.	.	4
NC(=S)n1[nH]c(-c2ccc([N+](=O)[O-])cc2)c(N=Nc2ccc(Cl)cc2)c1=O	6.3*	2	.	15	?	38
CCOC(=O)c1c(NC(=O)C(Sc2ccccc2)c2ccccc2)sc(C(=O)N(C)C)c1C (centres undefined)	66*	-28	14	-18	+	16
CCc1nc2ccc(C(=O)Nc3ccc4c(c3)OCC(=O)N4)cn2c1N(C)Cc1nccn1C	.	.	.	.	.	-4
CCCc1cc(=O)[nH]c(SCC(=O)NC(=O)OCC)n1	7	-1	0	-2	-8	19
Cc1ccc(Cn2c(=N)c(S(=O)(=O)c3ccc(Br)cc3)cc3c(=O)n4ccccc4nc32)cc1	1	-5	-11	-1	3	-26
SMILES	PABP polyA inh	FID counter	HCV core dimer	HCV NS3 hel inh	eIF4H FP inh	PABP1 MLLE inh
Cc1ccc(S(=O)(=O)/N=C(\CCl)N2CCOCC2)cc1	23	5	5	6	0	12
COc1cccc(NC2c3ccccc3C(=O)N2Cc2ccco2)c1 (centres undefined)	9	-15	28	0	-3	-4
CC(C)c1ccc(NC(=O)C2Cc3c(-c4ccccc4Oc4ccccc4)ccnc3O2)cc1 (centres undefined)	.	.	.	.	.	1
Cc1nnc(NC(=O)CSc2nc(C(C)C)nc3ccccc23)s1	-12	2	2	-3	-4	37*
CCOC(=O)c1sc(=S)n(-c2ccc3c(c2)OCO3)c1N	12	6	6	-6	1	40*
Cn1nccc1C(=O)OCC(=O)Nc1ccccc1Cl	66	-2	.	-5	-5	0
CCOC(=O)c1sc(NC(=O)CSc2n[nH]c(-c3ccncc3)n2)c(C#N)c1C	3	-4	0	5	-5	-28

Screens from PubChem.
